Results on 7 compounds are retold here after ChEMBL document CHEMBL3272290, “Contragestational agents. 1. Steroidal O-aryloximes” (J Med Chem, 1977).

The test system of data set [1] is Rattus norvegicus. Briefly: Antifertility activity in Wistar rat assessed as inhibition of preimplantive gestation by measuring resorptions at 5 mg/kg, po administered in days 9 to 12 of pregnancy measured on day 21. Set-up: scale not given: the % may be the effect or the level left. It counts as functional. The method, boiled down: (§1)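 Groups of five pregnant female Wistar-derived rats dosed orally on days 9–12 of pregnancy, in sesame oil at 0.5 mL per 200 g body weight. Read-out was the percentage of resorptions.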

Data set [2] concerns Rattus norvegicus. Nature of the data set: Antifertility activity in Wistar rat assessed as inhibition of preimplantive gestation by measuring resorptions at 10 mg/kg, po administered in days 9 to 12 of pregnancy measured on day 21. Set-up: scale not given: the % may be the effect or the level left. It counts as functional. The method, boiled down: as §1
Data set [3] has as its system Rattus norvegicus. Briefly: Androgenic activity in castrate immature Wistar rat at 10 mg/kg, po qd for 7 days relative to 17-methyl-testosterone. It counts as functional. The essentials:
(§2)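 Castrated immature rats dosed orally once a day for 7 days, in sesame oil at 0.2 mL per dose. Read-out was ventral prostate weight. Potency is expressed relative to 17-methyltestosterone. MED is the smallest tested dose giving a significant rise in ventral prostate weight.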

Data set [4] concerns Rattus norvegicus. Nature of the data set: Androgenic activity in po dosed castrate immature Wistar rat assessed as dose required to produce significant increase in ventral prostate weight administered qd for 7 days. It counts as functional. Particulars: Prostate gland, 168 h, read-out: MED. The essentials: as §2
Data set [5] has as its system Rattus norvegicus. Briefly: Androgenic activity in castrate immature Wistar rat at 2.5 mg/kg, po qd for 7 days relative to 17-methyl-testosterone. It is filed as functional. The method, boiled down: as §2
Data set [6] deals with Rattus norvegicus. Nature of the data set: Antifertility activity in Wistar rat assessed as inhibition of preimplantive gestation by measuring resorptions at 2.5 mg/kg, po administered in days 9 to 12 of pregnancy measured on day 21. The arrangement: scale not given: the % may be the effect or the level left. It counts as functional. The method, boiled down:
as §1

In data set [7] the test system is Rattus norvegicus. Briefly: Antifertility activity in Wistar rat assessed as inhibition of preimplantive gestation by measuring resorptions at 50 mg/kg, po administered in days 9 to 12 of pregnancy measured on day 21. It counts as functional. Set-up: scale not given: the % may be the effect or the level left. The method, boiled down:
as §1

Data set [8] has as its system Rattus norvegicus. Nature of the data set: Antifertility activity in Wistar rat assessed as inhibition of preimplantive gestation by measuring resorptions at 36 mg/kg, po administered in days 9 to 12 of pregnancy measured on day 21. Set-up: scale not given: the % may be the effect or the level left. It is filed as functional. The method, boiled down:
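Given orally in sesame oil (0.5 mL per 200 g body weight) to groups of five female Wistar-derived rats on days 9–12 of pregnancy. Outcome scored as percent resorptions.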

The test system of data set [9] is Rattus norvegicus. Briefly: Androgenic activity in rat at 10 to 100 mg/kg. It counts as functional, organism-based.
The subject of data set [10] is Rattus norvegicus. Briefly: Antiandrogenic activity in rat at 10 to 100 mg/kg. It is filed as functional, organism-based.
Data set [11] has as its system Oryctolagus cuniculus. Briefly: Estrogenic activity in rabbit at 10 to 100 mg/kg. It counts as functional, organism-based.
Data set [12] deals with Oryctolagus cuniculus. Nature of the data set: Antiestrogenic activity in rabbit at 10 to 100 mg/kg. It is filed as functional, organism-based.
In data set [13] the test system is Oryctolagus cuniculus. Nature of the data set: Androgenic activity in rabbit at 10 to 100 mg/kg. It counts as functional, organism-based.
Data set [14] concerns Rattus norvegicus. Briefly: Antiprogestational activity in rat at 10 to 100 mg/kg. It counts as functional, organism-based.
Data set [15] has as its system Rattus norvegicus. Briefly: Antifertility activity in Wistar rat assessed as inhibition of preimplantive gestation by measuring resorptions at 2.5 mg/kg, po administered in day 11 of pregnancy measured on day 21. It is filed as functional, organism-based. The arrangement: dose 2.5 mg/kg.
Data set [16] has as its system Rattus norvegicus. Nature of the data set: Toxicity in rat assessed as adverse effect at 10 to 100 mg/kg. It is filed as organism-based. Set-up: dose 10-100 mg/kg. As to conditions: in vivo.
Data set [17] deals with Oryctolagus cuniculus. Briefly: Antiandrogenic activity in rabbit at 10 to 100 mg/kg. It counts as functional, organism-based.
Data set [18] relates to Oryctolagus cuniculus. Briefly: Toxicity in rabbit assessed as adverse effect at 10 to 100 mg/kg. It is filed as organism-based. Set-up: dose 10-100 mg/kg. As to conditions: in vivo.
In data set [19] the test system is Rattus norvegicus. Briefly: Antifertility activity in Wistar rat assessed as inhibition of preimplantive gestation by measuring resorptions at 5 mg/kg, po administered in days 1 to 6 of pregnancy measured on day 21. It counts as functional, organism-based. The arrangement: dose 5 mg/kg.
Data set [20] deals with Oryctolagus cuniculus. Briefly: Antiprogestational activity in rabbit at 10 to 100 mg/kg. It counts as functional, organism-based.
Data set [21] deals with Rattus norvegicus. Nature of the data set: Estrogenic activity in rat at 10 to 100 mg/kg. It counts as functional, organism-based.
Data set [22] deals with Rattus norvegicus. Nature of the data set: Progestational activity in rat at 10 to 100 mg/kg. It counts as functional, organism-based.
Data set [23] deals with Rattus norvegicus. Briefly: Antiestrogenic activity in rat at 10 to 100 mg/kg. It is filed as functional, organism-based.
Data set [24] relates to Oryctolagus cuniculus. Briefly: Progestational activity in rabbit at 10 to 100 mg/kg. It counts as functional, organism-based.

Active and inactive are the calls of the source. No cut-off for these calls is given here.

With `CCCCCCC(=O)O[C@H]1CC[C@H]2[C@@H]3CC[C@H]4C/C(=N/Oc5ccc([N+](=O)[O-])cc5)CC[C@]4(C)[C@H]3CC[C@]12C`, the Activity in the data set with Rattus norvegicus [1] is 100%.

Take `C[C@]12CC[C@H]3[C@@H](CCC4=C/C(=N/Oc5ccc([N+](=O)[O-])cc5[N+](=O)[O-])CC[C@@]43C)[C@@H]1CC[C@@H]2O`: the Activity amounted to 80.8% in the data set on Rattus norvegicus [2] and 80% in the data set on Rattus norvegicus [3]. The minimal effective dose with Rattus norvegicus [4] was found to be 1.5 mg/kg.

As for `CC(=O)O[C@H]1CC[C@H]2[C@@H]3CC[C@H]4C/C(=N/Oc5ccc([N+](=O)[O-])cc5)CC[C@]4(C)[C@H]3CC[C@]12C`, the Activity came to 2.5% in the data set on Rattus norvegicus [5] and 96.6% in the data set with Rattus norvegicus [6]. Besides, the minimal effective dose in the data set on Rattus norvegicus [4] worked out at 30 mg/kg.

Consider `C[C@]12CC/C(=N\Oc3ccc([N+](=O)[O-])cc3C(F)(F)F)C[C@@H]1CC[C@@H]1[C@@H]2CC[C@]2(C)[C@@H](O)CC[C@@H]12`, for which the Activity in the data set with Rattus norvegicus [7] was 0%.

As for `C[C@]12C[C@@H](Cl)/C(=N\Oc3ccc([N+](=O)[O-])cc3)C[C@@H]1CC[C@@H]1[C@@H]2CC[C@]2(C)[C@@H](O)CC[C@@H]12`, in the data set with Rattus norvegicus [1], the Activity is on record as 100%.

For `C[C@]12CC/C(=N\Oc3ccc([N+](=O)[O-])cc3)C[C@@H]1CC[C@@H]1[C@@H]2CC[C@]2(C)/C(=N/O)CC[C@@H]12`, the Activity in the data set on Rattus norvegicus [8] was 0%.

Turning to `CC(=O)O[C@H]1CC[C@H]2[C@@H]3CC[C@H]4C/C(=N/Oc5ccc([N+](=O)[O-])cc5)[C@H](Cl)C[C@]4(C)[C@H]3CC[C@]12C` [NISTERIME ACETATE], the outcome in the data set with Rattus norvegicus [9], in the data set with Rattus norvegicus [10], in the data set with Oryctolagus cuniculus [11], in the data set on Oryctolagus cuniculus [12], with Oryctolagus cuniculus [13] and in the data set on Rattus norvegicus [14] was inactive. Further, the result with Oryctolagus cuniculus [17], with Oryctolagus cuniculus [20], in the data set on Rattus norvegicus [21], in the data set with Rattus norvegicus [22], in the data set on Rattus norvegicus [23] and in the data set on Oryctolagus cuniculus [24] was inactive. Also, the inhibition result in the data set on Rattus norvegicus [15] and in the data set on Rattus norvegicus [19] was “Active” each time. For the same compound, the Activity entry in the data set on Rattus norvegicus [16] is given as “Non-toxic”; with Oryctolagus cuniculus [18], “Non-toxic”; in the data set with Rattus norvegicus [6], 100%. Also, the minimal effective dose with Rattus norvegicus [4] was over 90 mg/kg.
